{"source": "paper PMC3288537", "about": "(ACS Chemical Biology, 2011)", "key": {"HePTP": {"target": "T1, HePTP (Homo sapiens, UniProt P35236)", "T1 sequence (P35236 1-360)": "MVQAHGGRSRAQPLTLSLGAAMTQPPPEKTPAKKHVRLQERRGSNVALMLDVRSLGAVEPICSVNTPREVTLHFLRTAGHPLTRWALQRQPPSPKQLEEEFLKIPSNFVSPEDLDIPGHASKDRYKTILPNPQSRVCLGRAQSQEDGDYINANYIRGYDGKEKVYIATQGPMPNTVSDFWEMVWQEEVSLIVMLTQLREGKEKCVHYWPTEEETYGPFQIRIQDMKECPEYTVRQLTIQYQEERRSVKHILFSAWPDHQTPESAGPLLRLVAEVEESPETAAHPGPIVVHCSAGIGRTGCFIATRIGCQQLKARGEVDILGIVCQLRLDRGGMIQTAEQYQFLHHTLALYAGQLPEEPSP", "assay": "Dose-response OMFP phosphatase assay, HePTP", "type": "biochemical"}, "[1]": {"test_system": "ERK1/2 and p38 phosphorylation in splenocytes", "assay": "Immunoblot of phosphorylation levels in spleen of mice injected i.p.", "type": "in vivo, C57B6 mice", "details": "mouse spleen, doses and time points used", "method_in_brief": "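C57B6 mice given test compound i.p. at 3 or 5 mg kg-1, or vehicle; spleens taken 3 h or 6 h later (3 mice per dose and time). Spleen sonicated in Tris pH 7.4 buffer with phosphatase and protease inhibitors; 800 × g supernatant used. Blotted for pS473-AKT, pS23-HePTP, pERK1/2 and pp38, normalised to total protein then GAPDH. ANOVA/Tukey or t-test.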"}, "SHP1": {"target": "SHP1 (Homo sapiens, UniProt P29350)", "sequence (P29350 whole entry)": "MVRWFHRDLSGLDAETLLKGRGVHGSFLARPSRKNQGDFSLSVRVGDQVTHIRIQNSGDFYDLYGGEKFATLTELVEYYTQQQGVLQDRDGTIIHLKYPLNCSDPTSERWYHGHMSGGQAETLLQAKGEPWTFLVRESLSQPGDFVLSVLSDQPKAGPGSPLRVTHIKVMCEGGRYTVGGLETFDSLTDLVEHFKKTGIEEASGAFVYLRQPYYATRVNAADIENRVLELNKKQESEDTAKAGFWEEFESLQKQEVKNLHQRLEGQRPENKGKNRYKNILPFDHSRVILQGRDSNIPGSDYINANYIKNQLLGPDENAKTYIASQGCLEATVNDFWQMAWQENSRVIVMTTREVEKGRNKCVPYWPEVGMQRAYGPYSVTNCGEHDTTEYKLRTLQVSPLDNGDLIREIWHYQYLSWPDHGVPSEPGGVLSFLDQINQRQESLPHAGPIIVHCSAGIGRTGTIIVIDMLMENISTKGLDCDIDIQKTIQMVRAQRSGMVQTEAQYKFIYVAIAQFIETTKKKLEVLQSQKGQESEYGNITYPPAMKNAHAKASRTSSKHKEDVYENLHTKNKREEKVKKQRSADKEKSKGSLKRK", "assay": "Dose-response OMFP phosphatase assay, SHP1", "type": "biochemical", "details": "read-out: IC50 SHP1; OMFP substrate", "method_in_brief": "(§1)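 Ten-point 2-fold dilution series of test compound prepared in DMSO. Fluorescence (ex 485/em 528 nm) read in kinetic mode over 10 min; progress-curve slopes taken as activity. IC50 by nonlinear regression (sigmoidal, variable slope).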"}, "PTP-SL": {"target": "T2, PTP-SL (Homo sapiens, UniProt Q15256)", "T2 sequence (Q15256 22-657)": "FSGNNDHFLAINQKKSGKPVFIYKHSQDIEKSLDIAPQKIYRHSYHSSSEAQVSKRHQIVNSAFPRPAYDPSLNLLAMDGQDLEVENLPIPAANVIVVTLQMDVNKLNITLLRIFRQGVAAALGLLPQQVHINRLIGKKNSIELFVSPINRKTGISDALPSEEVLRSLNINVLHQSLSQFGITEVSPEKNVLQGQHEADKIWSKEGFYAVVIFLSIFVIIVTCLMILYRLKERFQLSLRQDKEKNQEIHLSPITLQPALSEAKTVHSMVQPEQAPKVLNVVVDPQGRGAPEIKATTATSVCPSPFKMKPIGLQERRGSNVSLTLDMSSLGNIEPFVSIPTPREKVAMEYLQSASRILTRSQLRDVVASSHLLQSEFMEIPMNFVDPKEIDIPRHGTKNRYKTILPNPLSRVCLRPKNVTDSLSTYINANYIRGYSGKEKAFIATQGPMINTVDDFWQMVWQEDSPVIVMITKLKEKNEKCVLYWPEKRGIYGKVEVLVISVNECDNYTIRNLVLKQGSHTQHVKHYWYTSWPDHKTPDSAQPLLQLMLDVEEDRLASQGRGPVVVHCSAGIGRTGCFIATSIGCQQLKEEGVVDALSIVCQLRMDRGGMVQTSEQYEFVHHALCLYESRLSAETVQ", "assay": "Dose-response OMFP phosphatase assay, PTP-SL", "type": "biochemical", "details": "read-out: IC50 PTP-SL; OMFP substrate"}, "CD45": {"target": "T3, CD45 (Homo sapiens, UniProt P08575)", "T3 sequence (P08575 26-1306)": "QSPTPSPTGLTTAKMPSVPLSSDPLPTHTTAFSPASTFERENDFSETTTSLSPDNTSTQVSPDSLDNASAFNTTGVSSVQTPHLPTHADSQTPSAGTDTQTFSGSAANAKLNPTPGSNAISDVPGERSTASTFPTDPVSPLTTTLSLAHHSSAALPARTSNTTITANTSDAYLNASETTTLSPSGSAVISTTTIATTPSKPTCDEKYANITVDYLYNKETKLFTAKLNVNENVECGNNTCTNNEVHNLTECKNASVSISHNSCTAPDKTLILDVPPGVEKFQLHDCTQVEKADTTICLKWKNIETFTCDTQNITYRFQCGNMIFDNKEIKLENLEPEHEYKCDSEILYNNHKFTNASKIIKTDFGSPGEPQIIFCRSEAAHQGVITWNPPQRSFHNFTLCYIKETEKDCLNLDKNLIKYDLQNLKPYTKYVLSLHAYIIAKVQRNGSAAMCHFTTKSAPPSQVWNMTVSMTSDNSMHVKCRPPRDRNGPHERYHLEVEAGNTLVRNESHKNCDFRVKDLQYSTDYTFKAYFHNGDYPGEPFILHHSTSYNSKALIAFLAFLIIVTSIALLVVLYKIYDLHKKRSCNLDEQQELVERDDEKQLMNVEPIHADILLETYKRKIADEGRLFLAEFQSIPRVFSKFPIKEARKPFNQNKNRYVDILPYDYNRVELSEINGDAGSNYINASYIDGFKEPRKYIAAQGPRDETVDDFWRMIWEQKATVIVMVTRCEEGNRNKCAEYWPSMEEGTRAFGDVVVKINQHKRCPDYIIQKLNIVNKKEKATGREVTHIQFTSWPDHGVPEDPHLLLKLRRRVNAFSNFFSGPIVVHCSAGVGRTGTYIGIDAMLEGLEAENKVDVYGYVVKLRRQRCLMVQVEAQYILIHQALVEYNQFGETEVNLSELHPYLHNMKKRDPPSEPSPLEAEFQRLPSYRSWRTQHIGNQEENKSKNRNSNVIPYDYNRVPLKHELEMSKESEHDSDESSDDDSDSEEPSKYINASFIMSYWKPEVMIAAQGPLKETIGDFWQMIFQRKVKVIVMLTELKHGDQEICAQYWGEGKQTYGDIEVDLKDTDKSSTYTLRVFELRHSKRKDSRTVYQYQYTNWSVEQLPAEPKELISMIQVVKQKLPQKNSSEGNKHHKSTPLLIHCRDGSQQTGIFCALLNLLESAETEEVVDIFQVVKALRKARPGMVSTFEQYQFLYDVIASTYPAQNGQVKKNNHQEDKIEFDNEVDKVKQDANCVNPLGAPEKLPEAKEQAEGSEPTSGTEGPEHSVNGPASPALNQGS", "assay": "Dose-response OMFP phosphatase assay, CD45", "type": "biochemical", "details": "read-out: IC50 CD45; OMFP substrate", "method_in_brief": "as §1"}}}
{"molecule": "O=C(O)c1ccccc1-c1ccc(/C=c2\\sc3nc4cc(Br)cnc4n3c2=O)o1", "note": "[Compound 1]", "values": [{"measurement": "time-dependent inhibition of HePTP (progress curves)", "setting": "HePTP; progress curves linear over 98 min at different concentrations", "value": "no time-dependent inhibition"}, {"measurement": "IC50", "setting": "HePTP; read-out: IC50 HePTP, OMFP substrate", "value": 210, "unit": "nM"}, {"measurement": "AKT phosphorylation levels", "setting": "[1]", "value": "no change"}, {"measurement": "phospho-HePTP (pS23) levels", "setting": "[1]", "value": "No changes"}, {"measurement": "IC50", "setting": "SHP1", "value": 2500, "unit": "nM"}, {"measurement": "IC50", "setting": "PTP-SL", "value": 1100, "unit": "nM"}, {"measurement": "IC50", "setting": "CD45", "value": 3100, "unit": "nM"}]}
